Consider three substances from PMC9909794 (ACS Omega, 2023).

Assay [1] has as its system human dermal fibroblasts (HDFs). Nature of the assay: Cell adhesion assay on peptide-BSA-coated plates, HDFs. In kind it is cell-based. The settings on record: peptides conjugated at 0.125 μM and 1 μM; 5 × 10^3 cells/well; 1 h. The gist of the method: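 HDFs grown in DMEM with 10% FBS and penicillin/streptomycin, detached with 0.05% trypsin–EDTA, and suspended in 0.1% BSA/DMEM. Plates coated with Mal-BSA (10 μg/mL in water; 30 min, 37 °C), then Cys-PPP-spacer amide peptides in 100 mM HEPES pH 7 for 2 h. After 1 h adhesion, cells fixed and stained with crystal violet. Counts averaged over nine 0.77 mm2 fields; mean ± SE, three independent experiments.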

Assay [2] concerns integrin αvβ3. The settings on record: cited from earlier work.
Assay [3] concerns integrin αvβ5. The settings on record: cited from earlier work.

As for CPPP-RGDNYP, the “Effect of the X3 amino acid on cell adhesion activity, HDFs” value in assay [1] is reported as “negligible”. Turning to c(RGDf(NMe)V) [cilengitide], in assay [2], the “Affinity for integrin αvβ3 relative to linear RGD peptides” value is listed as “much higher affinity”. For the same substance, the “Affinity for integrin αvβ5 relative to linear RGD peptides” value in assay [3] is given as “much higher affinity”. In the case of CPPP-RGDNYI, the “Effect of the X3 amino acid on cell adhesion activity, HDFs” value in assay [1] is “negligible”.
